Runt-SMMHC FRET: blocks binding of human RUNX1 Runt domain to CBFb-SMMHC. AID 1434. 0.74% of 220,000 active. Cerulean-Runt/Venus-CBFb-SMMHC FRET ratio 530/480, 1 h. Q01196+Q13951. inhibition, % at 20 µM;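 active means mean inhibition across duplicate retests at 20 µM reaching about 50%, limit read from the data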;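 further: inhibitors lower the FRET ratio by blocking Runt binding to CBFb-SMMHC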
Runt-CBFb FRET: blocks binding of human RUNX1 Runt domain to CBFb; Q01196+Q13951; Cerulean-Runt/Venus-CBFb FRET ratio 530/480, 1 h; inhibition, % at 20 µM; 0.46% of 220,000 active; AID 1496;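 active means inhibition over about 50% at 20 µM in the single-dose screen, limit read from the data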
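System: Cerulean-labeled Runt domain protein | Quantity: 100 nM of each labeled protein | Schedule: 1 h compound exposure, room temperature | Detection: Fluorescence energy transfer, 422 nm excitation, 530/480 nm emission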
RanGTP-Imp inh: disruptors of Ran-importin-beta complex formation – biochemical, FRET, CFP-Ran, YFP-importin-beta, homogeneous, primary screen; 1.1% of 300,000 active; inhibition, % (no concentration beside the values); cell-free CFP-Ran/YFP-importin-beta FRET ratio;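 active means more than half of the replicate wells show a fall in the fluorescence ratio signal beyond about 16%, limit read from the data, passing the limit was not always enough; inconclusive means exactly half of the replicate wells pass the set limit; inactive means fewer than half of replicates pass the limit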
Hck-Nef inh: blocks Nef-activated human Hck kinase. P08631. Recombinant Hck-YEEI plus Nef, Z-Lyte FRET kinase assay. 0.68% of 220,000 active. AID 463187. inhibition, % at 20 µM;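 active means Hck-Nef kinase inhibition above about 50%, limit read from the data; inactive means inhibition below that limit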
Target sequence (P08631 whole entry, looked up): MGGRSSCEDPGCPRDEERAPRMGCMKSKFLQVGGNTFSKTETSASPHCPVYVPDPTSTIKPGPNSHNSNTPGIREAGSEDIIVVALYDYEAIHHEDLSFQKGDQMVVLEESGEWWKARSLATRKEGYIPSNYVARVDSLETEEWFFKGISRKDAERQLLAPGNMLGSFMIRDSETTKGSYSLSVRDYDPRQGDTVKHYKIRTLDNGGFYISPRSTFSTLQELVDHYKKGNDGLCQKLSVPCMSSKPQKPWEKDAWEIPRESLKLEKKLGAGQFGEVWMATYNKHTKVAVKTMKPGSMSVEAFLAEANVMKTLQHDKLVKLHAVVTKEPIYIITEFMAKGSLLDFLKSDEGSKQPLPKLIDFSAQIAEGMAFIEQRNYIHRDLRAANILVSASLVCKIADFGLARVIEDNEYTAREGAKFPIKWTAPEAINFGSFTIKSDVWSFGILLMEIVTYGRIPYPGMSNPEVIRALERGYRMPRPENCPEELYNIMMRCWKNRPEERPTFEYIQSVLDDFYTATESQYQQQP
YIC FRET counter: counter-screen YIC FRET for RanGTP-importin-beta inhibitors; shares compounds with RanGTP-Imp inh; Purified YIC probe, intramolecular FRET ratio YFP/CFP; IC50, µM; 40% of 1,000 active; AID 435026;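 active means fitted half-maximal inhibitory concentration no more than tenfold above the top dose tested; inconclusive means flat fit with 30 to 70% activity, or poor fit; inactive means half-maximal concentration beyond tenfold above the top dose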
Of the large screens only hits and unclear results are named; the others gave an inactive call (follow-up assays come after a bar, where shown); ! = not active in a repeat. In the library only some 1.8% were active in any assay of this set; here they are far more common.

COc1cccc(-c2cc(C(=O)NC3CC3)c3ccccc3n2)c1	RanGTP-Imp inh 19 (no result: Runt-SMMHC FRET, Runt-CBFb FRET, Hck-Nef inh) | YIC FRET counter inactive
Cc1nc2nc(CCNS(=O)(=O)c3ccc(Cl)cc3)cn2nc1C	RanGTP-Imp inh 18 (no result: Runt-SMMHC FRET, Runt-CBFb FRET, Hck-Nef inh) | YIC FRET counter 32
CCOC(=O)C1=C(C)OC(N)=C(C#N)C1C1CCCCC1 (configuration not stated)	none
COC(=O)c1ccc(C2C(C#N)=C(N)Oc3cc(N)ccc32)cc1 (configuration not stated)	none (no result: Runt-SMMHC FRET, Runt-CBFb FRET, Hck-Nef inh)
COC(=O)C1=CN(Cc2ccc(OC)cc2)C=C(C(=O)OC)C1c1cccs1	none
N#Cc1c(-c2ccc3c(c2)OCO3)ccn2nc(-c3cccc(C(F)(F)F)c3)nc12	RanGTP-Imp inh 20 | YIC FRET counter 22
CC(=O)Nc1sc(N/N=C/c2ccc(N(C)C)cc2)nc1-c1ccc(C)cc1	RanGTP-Imp inh inconclusive
CCc1nnc(NC(=O)CSc2nc3ccccc3s2)s1	none
Cc1nc(-c2noc(-c3ccc(Cl)cc3)n2)c(C(F)(F)F)o1	none
Cc1ccc(C)[n+](CC(=O)c2ccc(-c3ccccc3)cc2)c1	none
CCOC(=O)c1c(N2C(=O)Nc3ccccc3N2O)sc2c1CCCC2	RanGTP-Imp inh 20.3 | YIC FRET counter inactive
CCc1ccc(C2C(C#N)=C(N)SC(N)=C2C#N)cc1	RanGTP-Imp inh 38.7 | YIC FRET counter inactive
COc1ccc(CNCc2c(O)c(Cl)cc3c(C)c(C)c(=O)oc23)c(OC)c1	RanGTP-Imp inh 18.2 (no result: Runt-SMMHC FRET, Runt-CBFb FRET, Hck-Nef inh) | YIC FRET counter 6.97
COc1ccc(-c2cc(C(=O)O)nc3ccc4ccccc4c23)cc1OC	RanGTP-Imp inh 18.2 | YIC FRET counter inactive
COc1ccc([N+](=O)[O-])cc1NC(=O)CSc1ncccn1	RanGTP-Imp inh 20 | YIC FRET counter inactive
Cn1ccc(C(=O)N/N=C/c2ccncc2)n1	none (no result: Runt-SMMHC FRET, Runt-CBFb FRET, Hck-Nef inh)
O=C(Cn1nc(-c2ccccc2)ccc1=O)Nc1ccc(-n2cnnn2)cc1	none
COc1c(C(=O)NNC(=O)c2ccccc2)csc1Br	none
C[N+]1(CC(=O)NNc2c3ccccc3nc3ccccc23)CCOCC1	none
c1ccc(C2Nc3ccccc3C3OCCCC23)cc1 (configuration not stated)	none (no result: Runt-SMMHC FRET, Runt-CBFb FRET, Hck-Nef inh)
CCCc1ccc(NC(=O)C2CCCN(c3cnccn3)C2)cc1 (configuration not stated)	none (no result: Runt-SMMHC FRET, Runt-CBFb FRET, Hck-Nef inh)
CN(C)S(=O)(=O)c1ccc(N2CCCC2)c(C(=O)Nc2ccccc2Br)c1	none (no result: Runt-SMMHC FRET, Runt-CBFb FRET, Hck-Nef inh)
COc1cc(C2C(C#N)=C(N)Oc3cc(C)n(CC4CCCO4)c(=O)c32)cc2c1OCO2 (configuration not stated)	none
O=C(Cc1ccccc1C(=O)O)Nc1cccc2ccccc12	RanGTP-Imp inh 21 (no result: Runt-SMMHC FRET, Runt-CBFb FRET, Hck-Nef inh) | YIC FRET counter inactive
COc1ccc(C(=O)Nc2ccc(S(=O)(=O)Nc3onc(C)c3C)cc2)cc1	RanGTP-Imp inh 27 | YIC FRET counter inactive
CC1CC(C)CN(C(=O)Cn2cc(C=O)c3ccccc32)C1 (configuration not stated)	none
C/C(=N\NC(=O)c1c(C)nc2ccccn12)c1ccccc1F	none (no result: Runt-SMMHC FRET, Runt-CBFb FRET, Hck-Nef inh)
Clc1ccc(/C=C/c2ncc3ccccn23)cc1	RanGTP-Imp inh 24 (no result: Runt-SMMHC FRET, Runt-CBFb FRET) | YIC FRET counter 2.5
Nc1ccccc1C(=O)NNc1c2ccccc2nc2ccccc12	RanGTP-Imp inh 32.7 | YIC FRET counter inactive
CCCCOc1ccc(C2C3CN(C(=O)OCC)CC=C3C(C#N)=C(N)C2(C#N)C#N)cc1OC (configuration not stated)	none
O=c1[nH]c(N/N=C/c2ccc(O)cc2)nc2ccccc12	none
CCCCN1C2=C(C(=O)CC(C)(C)C2)C(c2ccccc2)C2=C1c1ccccc1C2=O (configuration not stated)	none
CCC(C)OC(=O)C[N+](C)(C)CCOC1CC2CCC1(C)C2(C)C (configuration not stated)	RanGTP-Imp inh 22.4 | YIC FRET counter inactive
COc1ccc(OC(=O)C2CC(=O)N(c3ccc(C)cc3)C2)cc1 (configuration not stated)	RanGTP-Imp inh 22 | YIC FRET counter inactive
Cc1ccc(S(=O)(=O)N(C)Cc2ccc(C(=O)N/N=C3\CC(=O)CC(C)(C)C3)cc2)cc1	RanGTP-Imp inh 18.6 | YIC FRET counter inactive
C=CCn1c(SCC(=O)Nc2cc(C)on2)nc2sc3c(c2c1=O)CCCC3	none (no result: RanGTP-Imp inh)
CCC(=O)Nc1nnc(SCc2ccc(F)cc2)s1	none
COC(=O)[C@@H]1[C@H]2C[C@H]3c4[nH]c5ccccc5c4CCN3C[C@@H]2CC[C@@H]1O	RanGTP-Imp inh 26! (no result: Runt-SMMHC FRET, Runt-CBFb FRET, Hck-Nef inh) | YIC FRET counter inactive
O=C(COC(=O)c1ccc2ccccc2c1)NCCCc1ccccc1	RanGTP-Imp inh 17 | YIC FRET counter inactive
COc1ccccc1C(=O)NNC(=O)C1CCCO1 (configuration not stated)	none (no result: Runt-SMMHC FRET, Runt-CBFb FRET, Hck-Nef inh)
Cc1ccc(OCCCCN2CCCC(C)C2)c([N+](=O)[O-])c1 (configuration not stated)	none
Cc1ccc(N2CN(S(=O)(=O)c3cccc([N+](=O)[O-])c3)c3nc4ccccc4nc32)cc1	none (no result: Runt-SMMHC FRET, Runt-CBFb FRET, Hck-Nef inh)
Cc1ccc2nc(NCC(=O)O)nc(-c3ccccc3)c2c1	RanGTP-Imp inh 22.2 | YIC FRET counter 47.9
COc1ccc(NC(=O)NC(C)C2CC3CCC2C3)cc1 (configuration not stated)	none
CS(=O)(=O)N(CC(=O)Nc1ccc(S(=O)(=O)N2CCCC2)cc1)c1cccc(F)c1	none
CC1(C)CC(N=Cc2c(O)n(Cc3ccc4c(c3)OCO4)c(=O)c3ccccc23)CC(C)(C)N1	none
CCC(=O)Nc1ccc(N/C(N)=N/c2nc(C)cc(C)n2)cc1	RanGTP-Imp inh 17.2 | YIC FRET counter inactive
O=C(O)c1cnn(-c2nc(-c3ccc(Br)cc3)cs2)c1C(F)(F)F	none (no result: Runt-SMMHC FRET, Runt-CBFb FRET, Hck-Nef inh)
Cc1cc(C(=O)COC(=O)c2nc3nccc(C)n3n2)c(C)n1CC1CCCO1 (configuration not stated)	RanGTP-Imp inh 21.2 | YIC FRET counter inactive
CCN(C(=O)c1ccc(Cl)cc1[N+](=O)[O-])c1ccccc1C	RanGTP-Imp inh 19.0 | YIC FRET counter inactive
CCCc1n(CC(O)COC2CCCCC2)c2ccccc2[n+]1C (configuration not stated)	none (no result: Runt-SMMHC FRET, Runt-CBFb FRET)
CC(C)(C)C(O)(CC#CCN1CCCC1)c1ccccc1 (configuration not stated)	none (no result: RanGTP-Imp inh)
Cc1nc(Nc2cnc(/C=C/c3cc(C(=O)Nc4cccc(C(F)(F)F)c4)ccc3C)cn2)cc(N2CCNCC2)n1	RanGTP-Imp inh 41.2 (no result: Runt-SMMHC FRET, Runt-CBFb FRET, Hck-Nef inh) | YIC FRET counter 18.2
CCOC(=O)C1=NOC(CNc2ncc(C(F)(F)F)cc2Cl)C1 (configuration not stated)	none
COc1cc(/C=N/NC(=O)c2cc(-c3c(C)nn(-c4ccccc4)c3C)n[nH]2)ccc1O	none
CCN(CC)S(=O)(=O)c1ccc(/C=C/C(=O)Nc2ccc(F)cc2F)cc1	RanGTP-Imp inh 21 | YIC FRET counter inactive
Cc1ccc(-c2cc3nc(-c4ccccc4)cc(N4CCC5(CC4)OCCO5)n3n2)cc1	RanGTP-Imp inh 29 | YIC FRET counter 5.6
COc1ccc(NC(=O)N2CCCCCC2)cc1	RanGTP-Imp inh 21.3 | YIC FRET counter inactive
O=C(Nc1ccc2c(c1)OCO2)c1ccc(S(=O)(=O)NCC2CCCO2)cc1 (configuration not stated)	none
